# From ChEMBL document CHEMBL4689842, “EUbOPEN Chemogenomics Library wave 1” (2021)
# System: Fibroblast
# Assay: Multiplex assay against human fibroblast
# Type: toxicity, cell-based
# Summary of the method: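 Four dyes were applied at seeding to live cells: Hoechst33342, BioTracker Green Microtubule Cytoskeleton Dye, MitoTracker Red and Annexin V Alexa Fluor 680. Imaging after compound addition used a CQ1 microscope at 37°C and 5% CO2. CellPathfinder machine-learning gating then sorted cells into Hoechst high-intensity objects or normal cells, normal cells into healthy, pyknosed or fragmented nuclei, and pyknosed cells into mitotic or apoptotic, with tubulin, mitochondrial-mass and membrane-permeability phenotypes given as per cents of healthy-nucleus cells.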
# [1] = 12 h, 1 µM, compound concentration 1 uM, replicate 1
# [2] = 12 h, 1 µM, compound concentration 1 uM, replicate 2
# [3] = 12 h, 10 µM, compound concentration 10 uM, replicate 1
# [4] = 12 h, 10 µM, compound concentration 10 uM, replicate 2
# [5] = 24 h, 1 µM, compound concentration 1 uM, replicate 1
# [6] = 24 h, 1 µM, compound concentration 1 uM, replicate 2
# [7] = 24 h, 10 µM, compound concentration 10 uM, replicate 1
# [8] = 24 h, 10 µM, compound concentration 10 uM, replicate 2
# [9] = 48 h, 1 µM, compound concentration 1 uM, replicate 1
# [10] = 48 h, 1 µM, compound concentration 1 uM, replicate 2
# [11] = 48 h, 10 µM, compound concentration 10 uM, replicate 1
# [12] = 48 h, 10 µM, compound concentration 10 uM, replicate 2
smiles,measurement,setting,value
CC(C)(O)CNc1ncc(-c2ccnc(Nc3ccnc(Cl)c3)n2)c(CC2CC2)n1,Population Apoptotic (%),[1],59%
same,Population Fragmented Nuclei (%),[1],27%
same,Population Healthy Nuclei (%),[1],46%
same,Population Hoechst High Intensity Objects (%),[1],14%
same,Population Membrane Permeable-Phenotype (%),[1],35%
same,Population Mitochondria Different-Phenotype (%),[1],6%
same,Population Mitotic Cells (%),[1],40%
same,Population Normal (%),[1],85%
same,Population Pyknosed Nuclei (%),[1],25%
same,Population Tubulin-Different-Phenotype (%),[1],54%
same,Total Cell Count,[1],121
same,Population Apoptotic (%),[2],9%
same,Population Fragmented Nuclei (%),[2],9%
same,Population Healthy Nuclei (%),[2],78%
same,Population Hoechst High Intensity Objects (%),[2],5%
same,Population Membrane Permeable-Phenotype (%),[2],5%
same,Population Mitochondria Different-Phenotype (%),[2],17%
same,Population Mitotic Cells (%),[2],90%
same,Population Normal (%),[2],94%
same,Population Pyknosed Nuclei (%),[2],12%
same,Population Tubulin-Different-Phenotype (%),[2],14%
same,Total Cell Count,[2],97
same,Population Apoptotic (%),[3],58%
same,Population Fragmented Nuclei (%),[3],32%
same,Population Healthy Nuclei (%),[3],24%
same,Population Hoechst High Intensity Objects (%),[3],7%
same,Population Membrane Permeable-Phenotype (%),[3],18%
same,Population Mitochondria Different-Phenotype (%),[3],45%
same,Population Mitotic Cells (%),[3],41%
same,Population Normal (%),[3],92%
same,Population Pyknosed Nuclei (%),[3],43%
same,Population Tubulin-Different-Phenotype (%),[3],90%
same,Total Cell Count,[3],97
same,Population Apoptotic (%),[4],15%
same,Population Fragmented Nuclei (%),[4],10%
same,Population Healthy Nuclei (%),[4],64%
same,Population Membrane Permeable-Phenotype (%),[4],28%
same,Population Mitochondria Different-Phenotype (%),[4],96%
same,Population Mitotic Cells (%),[4],84%
same,Population Pyknosed Nuclei (%),[4],26%
same,Population Tubulin-Different-Phenotype (%),[4],100%
same,Total Cell Count,[4],93
same,Population Apoptotic (%),[5],53%
same,Population Fragmented Nuclei (%),[5],35%
same,Population Healthy Nuclei (%),[5],51%
same,Population Hoechst High Intensity Objects (%),[5],10%
same,Population Membrane Permeable-Phenotype (%),[5],31%
same,Population Mitochondria Different-Phenotype (%),[5],0%
same,Population Mitotic Cells (%),[5],46%
same,Population Normal (%),[5],90%
same,Population Pyknosed Nuclei (%),[5],12%
same,Population Tubulin-Different-Phenotype (%),[5],53%
same,Total Cell Count,[5],130
same,Population Apoptotic (%),[6],20%
same,Population Fragmented Nuclei (%),[6],11%
same,Population Healthy Nuclei (%),[6],74%
same,Population Hoechst High Intensity Objects (%),[6],4%
same,Population Membrane Permeable-Phenotype (%),[6],10%
same,Population Mitochondria Different-Phenotype (%),[6],20%
same,Population Mitotic Cells (%),[6],80%
same,Population Normal (%),[6],95%
same,Population Pyknosed Nuclei (%),[6],15%
same,Population Tubulin-Different-Phenotype (%),[6],16%
same,Total Cell Count,[6],136
same,Population Apoptotic (%),[7],63%
same,Population Fragmented Nuclei (%),[7],20%
same,Population Healthy Nuclei (%),[7],32%
same,Population Hoechst High Intensity Objects (%),[7],8%
same,Population Membrane Permeable-Phenotype (%),[7],28%
same,Population Mitochondria Different-Phenotype (%),[7],60%
same,Population Mitotic Cells (%),[7],36%
same,Population Normal (%),[7],91%
same,Population Pyknosed Nuclei (%),[7],47%
same,Population Tubulin-Different-Phenotype (%),[7],89%
same,Total Cell Count,[7],95
same,Population Apoptotic (%),[8],47%
same,Population Fragmented Nuclei (%),[8],14%
same,Population Healthy Nuclei (%),[8],40%
same,Population Hoechst High Intensity Objects (%),[8],14%
same,Population Membrane Permeable-Phenotype (%),[8],47%
same,Population Mitochondria Different-Phenotype (%),[8],89%
same,Population Mitotic Cells (%),[8],52%
same,Population Normal (%),[8],85%
same,Population Pyknosed Nuclei (%),[8],44%
same,Population Tubulin-Different-Phenotype (%),[8],100%
same,Total Cell Count,[8],105
same,Population Apoptotic (%),[9],100%
same,Population Fragmented Nuclei (%),[9],51%
same,Population Healthy Nuclei (%),[9],46%
same,Population Hoechst High Intensity Objects (%),[9],18%
same,Population Membrane Permeable-Phenotype (%),[9],27%
same,Population Mitochondria Different-Phenotype (%),[9],3%
same,Population Mitotic Cells (%),[9],0%
same,Population Normal (%),[9],81%
same,Population Tubulin-Different-Phenotype (%),[9],24%
same,Total Cell Count,[9],143
same,Population Apoptotic (%),[10],50%
same,Population Fragmented Nuclei (%),[10],18%
same,Population Healthy Nuclei (%),[10],78%
same,Population Hoechst High Intensity Objects (%),[10],10%
same,Population Membrane Permeable-Phenotype (%),[10],22%
same,Population Mitochondria Different-Phenotype (%),[10],1%
same,Population Mitotic Cells (%),[10],50%
same,Population Normal (%),[10],89%
same,Population Pyknosed Nuclei (%),[10],2%
same,Population Tubulin-Different-Phenotype (%),[10],40%
same,Total Cell Count,[10],84
same,Population Apoptotic (%),[11],54%
same,Population Fragmented Nuclei (%),[11],49%
same,Population Healthy Nuclei (%),[11],29%
same,Population Hoechst High Intensity Objects (%),[11],15%
same,Population Membrane Permeable-Phenotype (%),[11],12%
same,Population Mitochondria Different-Phenotype (%),[11],41%
same,Population Mitotic Cells (%),[11],45%
same,Population Normal (%),[11],84%
same,Population Pyknosed Nuclei (%),[11],21%
same,Population Tubulin-Different-Phenotype (%),[11],93%
same,Total Cell Count,[11],123
same,Population Apoptotic (%),[12],29%
same,Population Fragmented Nuclei (%),[12],23%
same,Population Healthy Nuclei (%),[12],58%
same,Population Hoechst High Intensity Objects (%),[12],9%
same,Population Membrane Permeable-Phenotype (%),[12],7%
same,Population Mitochondria Different-Phenotype (%),[12],51%
same,Population Mitotic Cells (%),[12],70%
same,Population Normal (%),[12],90%
same,Population Pyknosed Nuclei (%),[12],17%
same,Population Tubulin-Different-Phenotype (%),[12],96%
same,Total Cell Count,[12],106
